{"source": "paper PMC4303306", "about": "(Biochemistry, 2014)", "target": "T1, wild-type mouse Shp2 catalytic domain (Mus musculus, UniProt P35235)", "T1 sequence (P35235 224-539)": "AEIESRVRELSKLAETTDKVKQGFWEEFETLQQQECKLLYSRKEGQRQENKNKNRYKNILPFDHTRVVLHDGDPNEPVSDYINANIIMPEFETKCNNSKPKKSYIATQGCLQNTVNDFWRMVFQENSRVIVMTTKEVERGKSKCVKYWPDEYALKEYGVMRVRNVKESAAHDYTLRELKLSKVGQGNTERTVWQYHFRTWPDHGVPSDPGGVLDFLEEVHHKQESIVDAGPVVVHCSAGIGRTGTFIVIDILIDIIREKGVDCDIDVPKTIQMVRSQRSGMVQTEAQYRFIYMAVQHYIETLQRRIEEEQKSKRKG", "test": "PTP inhibition assay with pNPP, wild-type Shp2 catalytic domain", "format": "biochemical", "settings": "120 min incubation", "how_it_was_run": "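Catalytic-domain PTP (50 nM) was preincubated with test compound or vehicle for 120 min at 37 °C in PTP buffer (50 mM 3,3-dimethyl glutarate pH 7.0, 1 mM EDTA, 50 mM NaCl). It was then assayed at 37 °C with pNPP at the enzyme's previously determined KM, quenched with 5 M NaOH and read at 405 nm. Activity was normalized to controls, and IC50 came from a four-parameter logistic fit. For Shp2, β-mercaptoethanol (250 μM–1 mM) was also tested at 500 nM compound.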"}
{"substance": "fluorescein", "values": [{"measurement": "Shp2 inhibition (structure–activity comparison, Figure 2A)", "result": "lack of Shp2 inhibition"}]}
